In ChEMBL document CHEMBL4190344, “Synthesis of substituted phenanthrene-9-benzimidazole conjugates: Cytotoxicity evaluation and apoptosis inducing studies” (Eur J Med Chem, 2017):
The source made the active and inactive calls. No cut-off for these calls is given here.

Tests used:
PC-3 [1] = experiment: Induction of cell death in human PC3 cells assessed as induction of chromatin condensation at 10 uM incubated for 48 hrs by acridine orange and ethidium bromide staining based fluorescence microscopy; assay type: functional
Outline: (§1)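 PC-3 cells (1 × 10^6 cells/mL) were treated with compound and kept 48 h at 37 °C, 5% CO2. Acridine orange and ethidium bromide (10 µg/mL) were added in equal volumes. After 10 min, cells were imaged by fluorescence microscopy (ex 488/em 550 nm, 200×).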

BT-549 = experiment: Cytotoxicity in human BT549 cells incubated for 48 hrs by MTT assay; assay type: functional, cell-based; details: BT-549, 48 h
Outline: (§2)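 Cells (1 × 10^4/well) were seeded in medium with 10% FBS and left 24 h at 37 °C. Compound diluted in medium was then added, alongside a vehicle control, for 48 h. MTT (5 mg/mL stock) was added for 4 h, formazan dissolved in DMSO and absorbance read at 570 nm. IC50 taken as the concentration giving 50% inhibition.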

MDA-MB-453 = experiment: Cytotoxicity in human MDA-MB-453 cells incubated for 48 hrs by MTT assay; assay type: functional, cell-based; details: MDA-MB-453, 48 h; outline: as §2
HCT-116 = experiment: Cytotoxicity in human HCT116 cells incubated for 48 hrs by MTT assay; assay type: functional, cell-based; details: HCT-116, 48 h
Outline: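 Cells (1 × 10^4/well) were seeded in medium with 10% FBS and left 24 h at 37 °C. Compound diluted in medium was then added, alongside a vehicle control, for 48 h. MTT (5 mg/mL stock) was added for 4 h, formazan dissolved in DMSO and absorbance read at 570 nm.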

PC-3 [2] = experiment: Cytotoxicity in human PC3 cells incubated for 48 hrs by MTT assay; assay type: functional, cell-based; details: PC-3, 48 h; outline: as §2
DU-145 = experiment: Cytotoxicity in human DU145 cells incubated for 48 hrs by MTT assay; assay type: functional, cell-based; details: DU-145, 48 h; outline: as §2
PC-3 [3] = experiment: Cytotoxicity in human PC3 cells assessed as reduction in cell viability at 2.5 to 10 uM incubated for 48 hrs by phase contrast microscopy; assay type: functional, cell-based
Outline: (§3)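 PC-3 cells at 1 × 10^5 cells/mL adhered overnight, then received compound at 2.5, 5.0 or 10.0 µM. After 48 h, morphology (viable cell number, nuclear shrinkage, detachment) was imaged by phase contrast microscopy.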

PC-3 [4] = experiment: Induction of morphological changes in human PC3 cells assessed as increase in nuclear shrinkage at 2.5 to 10 uM incubated for 48 hrs by phase contrast microscopy; assay type: functional, cell-based; outline: as §3
PC-3 [5] = experiment: Induction of morphological changes in human PC3 cells assessed as increase in cell detachment at 2.5 to 10 uM incubated for 48 hrs by phase contrast microscopy; assay type: functional, cell-based; outline: as §3
PC-3 [6] = experiment: Induction of cell death in human PC3 cells assessed as induction of apoptotic body formation at 10 uM incubated for 48 hrs by acridine orange and ethidium bromide staining based fluorescence microscopy; assay type: functional; outline: as §1
PC-3 [7] = experiment: Induction of apoptosis in human PC3 cells assessed as induction of condensed nuclei formation at 2.5 to 10 uM incubated for 48 hrs by DAPI staining based fluorescence microscopy; assay type: functional, cell-based
Outline: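 Compound-treated PC-3 cells were PBS-washed, permeabilised with 0.1% Tween 20 for 10 min and stained with 1 µM DAPI. Nuclear morphology was viewed by fluorescence microscopy at ex 359/em 461 nm, 200×.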

PC-3 [8] = experiment: Cell cycle arrest in human PC3 cells assessed as accumulation at G0/G1 phase at 2.5 uM incubated for 24 hrs by propidium iodide staining based flow cytometry (reference value: 56.67%); assay type: functional
PC-3 [9] = experiment: Cell cycle arrest in human PC3 cells assessed as accumulation at subG1 phase at 5 uM incubated for 24 hrs by propidium iodide staining based flow cytometry (reference value: 1.71%); assay type: functional
PC-3 [10] = experiment: Cell cycle arrest in human PC3 cells assessed as accumulation at G2/M phase at 5 uM incubated for 24 hrs by propidium iodide staining based flow cytometry (reference value: 25.96%); assay type: functional
PC-3 [11] = experiment: Cell cycle arrest in human PC3 cells assessed as accumulation at G0/G1 phase at 2.10 uM incubated for 24 hrs by propidium iodide staining based flow cytometry (reference value: 106.67%); assay type: functional
PC-3 [12] = experiment: Induction of reactive oxygen species in human PC3 cells at 2.5 to 10 uM incubated for 6 hrs by DCFDA dye based spectrofluorometry; assay type: functional, cell-based
Outline: (§4)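 PC-3 cells (1 × 10^6 cells/mL) adhered overnight, then were treated at 2.5, 5.0 or 10.0 µM. Medium was replaced with DCFDA 10 µM for 30 min in the dark, and fluorescence read by spectrofluorometer at ex 488/em 525 nm. N-acetyl cysteine pretreatment before compound and H2O2 were used as comparisons.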

PC-3 [13] = experiment: Induction of reactive oxygen species in human PC3 cells at 2.5 to 10 uM pre-incubated with NAC before compound addition for 6 hrs by DCFDA dye based spectrofluorometry; assay type: functional, cell-based; outline: as §4
PC-3 [14] = experiment: Induction of mitochondrial membrane potential loss in human PC3 cells assessed as JC1 monomer level at 5 uM incubated for 24 hrs by JC1 staining based flow cytometry (reference value: 22.8%); assay type: functional
PC-3 [15] = experiment: Induction of mitochondrial membrane potential loss in human PC3 cells assessed as JC1 monomer level at 10 uM incubated for 24 hrs by JC1 staining based flow cytometry (reference value: 22.8%); assay type: functional
PC-3 [16] = experiment: Induction of mitochondrial membrane potential loss in human PC3 cells assessed as JC1 aggregate level at 10 uM incubated for 24 hrs by JC1 staining based flow cytometry (reference value: 76.94%); assay type: functional
PC-3 [17] = experiment: Induction of mitochondrial membrane potential loss in human PC3 cells incubated for 24 hrs by JC1 staining based flow cytometry (reference value: 76.94%); assay type: functional, cell-based
PC-3 [18] = experiment: Induction of apoptosis in human PC3 cells assessed as early apoptotic cells level at 2.5 uM incubated for 24 hrs by annexin V-FITC/propidium iodide dual staining based flow cytometry (reference value: 11.76%); assay type: functional
Outline: (§5)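 PC-3 cells were grown 24 h, then treated 24 h at 2.5, 5.0 or 10 µM. Cells were trypsinised, washed twice in ice-cold PBS and stained in binding buffer with Annexin V-FITC followed by propidium iodide at room temperature in the dark. 10,000 cells per sample were run on a flow cytometer, with quadrants scored as live, early apoptotic, late apoptotic or necrotic.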

PC-3 [19] = experiment: Induction of apoptosis in human PC3 cells assessed as late apoptotic cells level at 2.5 uM incubated for 24 hrs by annexin V-FITC/propidium iodide dual staining based flow cytometry (reference value: 10.92%); assay type: functional; outline: as §5
PC-3 [20] = experiment: Induction of apoptosis in human PC3 cells assessed as necrotic cells level at 2.5 uM incubated for 24 hrs by annexin V-FITC/propidium iodide dual staining based flow cytometry (reference value: 0.59%); assay type: functional; outline: as §5
PC-3 [21] = experiment: Induction of apoptosis in human PC3 cells assessed as viable cells level at 5 uM incubated for 24 hrs by annexin V-FITC/propidium iodide dual staining based flow cytometry (reference value: 76.73%); assay type: functional; outline: as §5
PC-3 [22] = experiment: Induction of apoptosis in human PC3 cells assessed as early apoptotic cells level at 10 uM incubated for 24 hrs by annexin V-FITC/propidium iodide dual staining based flow cytometry (reference value: 11.76%); assay type: functional; outline: as §5
PC-3 [23] = experiment: Induction of apoptosis in human PC3 cells assessed as late apoptotic cells level at 10 uM incubated for 24 hrs by annexin V-FITC/propidium iodide dual staining based flow cytometry (reference value: 10.92%); assay type: functional; outline: as §5

In the case of COc1ccc2cc(-c3nc4ccc(F)cc4[nH]3)c3cc(OC)c(OC)cc3c2c1, the Activity (PC-3 [1]) is reported as “Active”, the IC50 (BT-549) is reported as 13.2 µM and the IC50 (MDA-MB-453) is reported as 6.61 µM. The IC50 (HCT-116) was > 20 µM, the IC50 (PC-3 [2]) was 6.32 µM and the IC50 (DU-145) was > 20 µM. For the same compound, the Activity (PC-3 [3]) was “Active”, the Activity (PC-3 [4]) was “Active” and the Activity (PC-3 [5]) was “Active”. The Activity (PC-3 [6]) was “Active”, the Activity (PC-3 [7]) was “Active” and the Activity (PC-3 [8]) was 55.93%. It also gave an Activity (PC-3 [9]) of 5.01%, an Activity (PC-3 [10]) of 29.78% and an Activity (PC-3 [11]) of 38.61%. The Activity (PC-3 [12]) was “Dose-dependent effect”, the Activity (PC-3 [13]) was “inactive” and the Activity (PC-3 [14]) was 67.42%. The Activity (PC-3 [15]) was 95.64%, the Activity (PC-3 [16]) was 4.29% and the Activity (PC-3 [17]) was “Dose-dependent effect”. It also gave an Activity (PC-3 [18]) of 36.2%, an Activity (PC-3 [19]) of 24.89% and an Activity (PC-3 [20]) of 0.21%. It also gave an Activity (PC-3 [21]) of 32.12%, an Activity (PC-3 [22]) of 22.94% and an Activity (PC-3 [23]) of 49.02%.
